# STAT3 act-1: IL-6 driven STAT3 reporter potentiators, primary screen, U3A cells, luciferase, luminescence, MLSCN library. IL-6 STAT3-luciferase reporter; 100% = signal with IL-6 EC80 alone. 190,000 tested, 0.91% active. AID 871, 2007. activation (% of control), % at 5.6 µM;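 active = activation above the screen-wide mean of compound activation plus 3 SD, cut at about 130% in these data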;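 note: 0% = background luminescence of wells with medium and substrate only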
#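 Material: STAT1-lacking human U3A cells, STAT3 luciferase reporter | Benchmarks: IL-6-only wells as 100% reference | Probe or stimulus: IL-6 (33 ng/mL) | Timing: Compound 1 h, then IL-6 6 h at 37 °C | Detection: Luminescence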
# STAT1 act-1: STAT1 signaling activators, primary screen, cell-based, HTS, luciferase reporter. NIH 3T3 STAT1-luciferase reporter, IFN-gamma, luminescence; 100% = IFN-gamma alone, no compound. activation (% of control), % at 5.5 µM. 200,000 tested, 2.6% active;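 active = activation above the screen-wide mean activation plus 3 SD, cut at about 130% in these data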;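 note: raw ratio to IFN-gamma control signal so 100% means no change and 0% no light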
# STAT1 inh: STAT1 signaling inhibitors, primary screen, cell-based, HTS, luciferase reporter; NIH 3T3 STAT1-luciferase reporter, IFN-gamma, luminescence; inhibition, % at 5.5 µM; 200,000 tested, 0.35% active; AID 920, 2007;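 active = inhibition above a set limit, the mean inhibition across all tested compounds plus 3 SD, cut at about 34% in these data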;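 note: 0% = IFN-gamma with DMSO and 100% = IFN-gamma with 300 µM nifuroxazide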
# NF-kB expr up: activators of NF-kB expression in neurons, primary screen, cell-based, HTS; human neuronal cells, NF-kB reporter expression; stronger effect = higher value; fold change at 12.5 µM; 190,000 tested, 1.6% active; AID 1239, 2008; in the data active = fold change above about 3.3
# APP 5'UTR act: activators of APP 5'UTR luciferase reporter, primary screen, SH-SY5Y cells; SH-SY5Y APP 5'UTR luciferase reporter, luminescence; zero percent = DMSO vehicle wells; activation, % at 2 µM; 190,000 tested, 1% active; AID 1276, 2008;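 active = activation above a set limit, based on mean plus 3 SD of controls, cut at about 140% in these data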
# STAT3 inh: IL-6 driven STAT3 reporter inhibitors, primary screen, U3A cells, luciferase, luminescence, MLSCN library. IL-6 STAT3-luciferase reporter; host cell line lacks STAT1. inhibition, % at 5.5 µM. 190,000 tested, 0.89% active;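 active = inhibition above the mean inhibition across all screened compounds plus 3 SD, cut at about 44% in these data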;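 note: 0% = DMSO only wells and 100% = 100 µM nifuroxazide control wells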
# STAT3 act-2: STAT3 reporter potentiators, retest of hits, confirmation, U3A cells, luciferase, luminescence. potentiation (% of control), % at 5.7 µM. shares compounds with STAT3 act-1. 1,200 tested, 64% active. IL-6 potentiation; U3A cells lack STAT1; 100 means same as IL-6 alone. AID 1267, 2008;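 active = percent activation of the STAT3 luciferase reporter above a set limit taken from the earlier primary screen, cut at about 130% in these data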;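 note: 0% = background signal of medium plus substrate and 100% = median of IL-6 with DMSO wells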
# NFkB act STAT3ct: NF-kB reporter activators in human cells, counter-screen for STAT3 activator project | shares compounds with STAT3 act-1 | NF-kappaB reporter activation | activation (% of control), % at 5.7 µM | 1,200 tested, 11% active; in the data active = activation above about 120%;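 note: reporter induced by TNF-alpha stimulation; 100% = median of stimulated DMSO wells and 0% = no signal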
# STAT1 act-2: STAT1 reporter activators, IFN-gamma induced, counter-screen for STAT3 activator project, cell-based, NIH 3T3, luciferase luminescence | shares compounds with STAT3 act-1 | NIH 3T3 STAT1-luciferase reporter | activation (% of control), % at 5.7 µM | 1,200 tested, 13% active;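 active = activation above the solvent-only control well mean plus 3 SD, set per screening run, cut at about 120% in these data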;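 note: 100% = IFN-gamma with DMSO median signal so 100% means no change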
# An asterisk follows results filed as active; . = not tested or not shown. This is a sample that favours compounds with a hit; in the whole collection about 4.9% have one here.
SMILES,STAT3 act-1,STAT1 act-1,STAT1 inh,NF-kB expr up,APP 5'UTR act,STAT3 inh,STAT3 act-2,NFkB act STAT3ct,STAT1 act-2
c1cncc(-c2csc(NCc3ccco3)n2)c1,92,110,-15,1.5,3,10,.,.,.
CCCNC(=O)OCc1cccnc1Sc1ccc(C)cc1,108,121,-23,1.9,43,-2,.,.,.
CCc1c(C)sc(NC(=O)c2ccco2)c1C(=O)N1CCOCC1,138*,97,-4,1.1,9,-42,99,109,103
Cc1ccc(-c2nc(NCc3ccco3)c3ccccc3n2)cc1,139*,98,3,1.4,7,-46,153*,109,109
Cc1ccc(C#CC[N+](C)(C)CC#Cc2ccccc2)cc1,95,86,14,1,-11,8,.,.,.
CCOc1cccc(NC(=O)c2cccc(F)c2)c1,89,80,20,1.3,18,14,.,.,.
COC(=O)c1ccc(COC(=O)c2ccc(CO)cc2)o1,104,104,-5,1.2,-9,-7,.,.,.
Cc1snc(SCC(=O)c2ccc(Cl)cc2)c1C#N,89,112,-13,2.5,101,19,.,.,.
NC(=S)N/N=C/c1ccc(-c2ccc(Cl)c(Cl)c2)o1,191*,102,-2,1.1,-10,-103,145*,109,111
COC(=O)C(C)(C)ONC(=O)Nc1ccc(C)cc1,111,112,-14,1.4,2,-10,.,.,.
Cc1ccc2nc(-c3ccc(NC(=S)NC(=O)C(C)C)cc3)sc2c1,103,114,-15,3.2,120,2,.,.,.
COc1ccc(/C(N)=N/OC(=O)COc2ccccc2Cl)cc1,96,120,-22,1.9,12,9,.,.,.
CCOC(=O)C1=C(C)NC(C)=C(C(=O)OCC)C1c1cc2ccc(C)cc2[nH]c1=O,143*,93,8,0.94,-3,-46,129,92,99
CC(NC(=S)NCCCN1CCOCC1)C12CC3CC(CC(C3)C1)C2 (stereo not drawn),110,98,1,1.1,28,-10,.,.,.
COc1ccccc1NC(=S)N1CCN(Cc2ccc3c(c2)OCO3)CC1,104,99,1,1.1,5,-2,.,.,.
Oc1ccccc1/C=N/Nc1cccc2cccnc12,162*,90,11,12*,89,-67,164*,98,93
O=C(CCCOc1ccc(Cl)cc1Cl)N1CCN(c2ccccn2)CC1,103,102,-1,0.91,-8,3,.,.,.
CN(C)c1nc(OCCNC(=O)COc2ccc(Cl)cc2Cl)nc(N(C)C)n1,146*,96,4,1.1,-3,-49,127,98,91
Cc1ccccc1NC(=O)COC(=O)CCc1ccccc1,104,98,2,1.2,-12,0,.,.,.
Cc1cc(Br)ccc1-n1[nH]c(C)c(C=Nc2cccc3nsnc23)c1=O,138*,108,-10,0.83,4,-45,133*,101,99
Cc1cc(Nc2ccccc2)n(C(=O)c2ccc(Cl)cc2)n1,140*,123,-33,1.6,-7,-46,127,114,133*
Cc1ccc(-n2nc3ccc(NC(=O)/C=C/c4ccco4)cc3n2)cc1,104,124,-27,1.5,4,-7,.,.,.
Nc1nc2c(Cl)cc(Cl)cc2s1,93,114,-18,1.2,2,14,.,.,.
O=C1CN(c2ccc(Cl)cc2)C2(CCCCC2)S1,99,101,-1,1,9,1,.,.,.
Cc1ccc(-n2nnc(-c3cc4ccccc4n3C)n2)cc1,.,108,-7,1.2,122,.,.,.,.
SMILES,STAT3 act-1,STAT1 act-1,STAT1 inh,NF-kB expr up,APP 5'UTR act,STAT3 inh,STAT3 act-2,NFkB act STAT3ct,STAT1 act-2
Cc1nc(COC(=O)c2cc(O)c3ccccc3c2O)cs1,140*,93,8,1,16,-51,127,100,89
COc1cc(/C=N/NC(N)=S)ccc1OCC(=O)Nc1ccc(C)cc1,154*,105,-5,1,-6,-54,118,99,111
CCC(C)Sc1nc2c([nH]c3ccccc32)c(=O)n1C (stereo not drawn),166*,89,12,1.2,4,-75,124,103,100
COc1ccc(C(=O)Nc2cc(C(=O)NCCc3ccccc3)ccc2Cl)cc1,108,107,-8,1.1,31,-9,.,.,.
COc1ccc([N+](=O)[O-])cc1C1NN=C(c2ccccc2O)S1 (stereo not drawn),151*,95,5,1.3,12,-52,142*,100,103
COc1ccccc1NC(=O)COC(=O)Cc1c[nH]c2ccccc12,141*,82,20,1.1,13,-51,142*,109,96
O=c1c2ccccc2nc(/C=C/c2c[nH]c3ccccc23)n1CCO,136*,115,-18,0.58,76,-38,136*,117,126*
Cn1ncc(Br)c1C(=O)Nc1c(F)c(F)cc(F)c1F,139*,122,-41,1.4,-3,-42,137*,115,148*
O=c1cnnc(Nc2cccc(F)c2)[nH]1,142*,98,2,1.4,12,-51,148*,104,93
CCOC(=O)c1c(C)[nH]c(C(=O)OCC(=O)Nc2cc(Cl)ccc2OC)c1C,148*,97,3,1.6,10,-55,123,104,96
COC(=O)COc1ccc(/C=N/NC(=O)c2ccc(N(Cc3ccccc3)S(C)(=O)=O)cc2)cc1,100,98,3,0.97,17,-2,.,.,.
CC(=O)Nc1ccc(S(=O)(=O)Nc2nc3ccccc3nc2N2CCc3ccccc3C2)cc1,137*,112,-14,1.2,18,-48,140*,106,119
O=C(NC(=S)Nc1ccc(-c2ccc(CO)o2)cc1)c1cccs1,91,98,1,1.3,2,12,.,.,.
